Activity calls are given as the source filed them. The calls are words filed in the database; no cut-off is given here.
Experiments:
[1] = tested on: Nucleic Acid; experiment: Binding affinity to salmon sperm DNA assessed as DNA intercalation by circular dichroism; assay type: nucleic-acid assay; settings: Salmonidae
Outline: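 CD spectra recorded in 50 mM Tris-HCl pH 8.0 with 100 mM KCl, 1 mM MgCl2 and salmon sperm DNA (25 µg/mL), inhibitor at 0, 10, 30 and 50 µM; spectral change obtained by subtracting the CD of reagent alone from the CD of DNA plus reagent.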

[2] = molecular target: T1, DNA topoisomerase (Bos taurus) (UniProt A0JN73); experiment: Inhibition calf thymus topoisomerase 1 cleavage activity assessed as increase in nicked pBR322 DNA formation after 40 mins by gel electrophoresis
T1 sequence (whole entry): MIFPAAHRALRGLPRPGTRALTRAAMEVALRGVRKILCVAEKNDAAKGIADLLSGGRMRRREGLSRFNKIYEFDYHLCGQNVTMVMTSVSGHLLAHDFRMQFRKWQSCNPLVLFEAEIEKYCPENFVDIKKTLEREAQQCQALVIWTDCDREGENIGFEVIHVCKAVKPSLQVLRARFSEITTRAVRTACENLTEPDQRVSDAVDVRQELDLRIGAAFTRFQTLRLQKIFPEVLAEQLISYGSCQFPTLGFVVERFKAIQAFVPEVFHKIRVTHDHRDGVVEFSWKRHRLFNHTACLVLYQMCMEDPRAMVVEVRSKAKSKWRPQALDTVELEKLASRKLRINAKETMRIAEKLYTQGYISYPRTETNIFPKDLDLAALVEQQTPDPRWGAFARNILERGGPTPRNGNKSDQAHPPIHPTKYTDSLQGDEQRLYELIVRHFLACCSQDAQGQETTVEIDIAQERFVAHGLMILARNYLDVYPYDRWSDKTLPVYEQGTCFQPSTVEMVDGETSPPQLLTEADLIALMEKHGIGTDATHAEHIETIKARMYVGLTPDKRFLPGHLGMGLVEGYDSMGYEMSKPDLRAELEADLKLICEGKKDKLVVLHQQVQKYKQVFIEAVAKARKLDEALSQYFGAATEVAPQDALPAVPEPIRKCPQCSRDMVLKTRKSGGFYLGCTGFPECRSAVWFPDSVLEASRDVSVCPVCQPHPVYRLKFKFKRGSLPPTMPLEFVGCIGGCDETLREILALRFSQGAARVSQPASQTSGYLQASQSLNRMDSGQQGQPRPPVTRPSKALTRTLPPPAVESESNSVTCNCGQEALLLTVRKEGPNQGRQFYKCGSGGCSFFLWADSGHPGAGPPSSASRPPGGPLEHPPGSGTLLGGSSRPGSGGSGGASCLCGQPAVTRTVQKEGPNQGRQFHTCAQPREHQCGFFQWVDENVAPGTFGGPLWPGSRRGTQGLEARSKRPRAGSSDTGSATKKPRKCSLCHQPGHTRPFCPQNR

Structure (SMILES): CC[C@@]1(O)C(=O)OCc2c1cc1n(c2=O)Cc2cc3ccccc3nc2-1
- Activity [1]: inactive
- Activity [2]: Active

Structure (SMILES): COc1cccc2c1C(=O)c1c(O)c3c(c(O)c1C2=O)C[C@@](O)(C(=O)CO)C[C@@H]3O[C@H]1C[C@H](N)[C@H](O)[C@H](C)O1
- Activity [1]: Active

Structure (SMILES): O=C1Oc2cc(O)ccc2/C1=C\c1ccc(O)cc1
- Activity [1]: inactive
- Activity [2]: inactive
